pIC50: −log10 of the molar value.
Columns and labels:
[1] = target: Tyrosine-protein kinase CSK (Homo sapiens) (UniProt P41240); assay: Inhibition of full length recombinant His-tagged human CSK cytoplasmic domain expressed in Escherichia coli at 1 uM by FRET assay relative to control
[2] = target: Mitogen-activated protein kinase 9 (Homo sapiens, UniProt P45984); assay: Inhibition of recombinant full length His-tagged human JNK2 ([…]) expressed in baculovirus expression system at 1 uM by FRET assay relative to control
[3] = target: Adenosine receptor A1 (Homo sapiens) (UniProt P30542); assay: Binding affinity to recombinant human A1 adenosine receptor at 10 uM relative to control
In short: (§1)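 Broad radioligand-binding and enzyme screening panel covering 42 targets (biogenic amine and neuropeptide receptors, ion channels, neurotransmitter transporters, acetylcholinesterase). Single test concentration of 10 μM. Results expressed as binding relative to control, with a hit defined as >50% of control.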

[4] = target: Mitogen-activated protein kinase 10 (Homo sapiens, UniProt P53779); assay: Inhibition of recombinant full length GST-tagged human JNK3 expressed in baculovirus expression system by FRET assay
[5] = target: Tyrosine-protein kinase Mer (Homo sapiens) (UniProt Q12866); assay: Inhibition of recombinant GST-tagged human Mer cytoplasmic domain expressed in baculovirus expression system at 1 uM by FRET assay relative to control
In short: (§2)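 Single-point screen at 1 μM compound in a 220-kinase panel run by Life Technologies (SelectScreen). Z′-LYTE format: phosphorylation of a labeled peptide substrate read by FRET. Values are reported as percent inhibition.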

[6] = target: Mitogen-activated protein kinase kinase kinase 10 (Homo sapiens, UniProt Q02779); assay: Inhibition of recombinant human full length GST-tagged MLK2 expressed in baculovirus expression system by FRET assay
[7] = target: Ribosomal protein S6 kinase alpha-2 (Homo sapiens) (UniProt Q15349); assay: Inhibition of recombinant full length GST-tagged human RSK3 expressed in insect cells at 1 uM by FRET assay relative to control
In short: (§3)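 Single-concentration screen at 1 μM in Life Technologies SelectScreen, across a 220-kinase panel. Z′-LYTE format measures phosphorylation of a labeled peptide by FRET. Results are reported as percent inhibition.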

[8] = target: Histamine H1 receptor (Homo sapiens) (UniProt P35367); assay: Binding affinity to recombinant human H1 receptor at 10 uM relative to control; in short: as §1
[9] = target: TGF-beta receptor type-1 (Homo sapiens) (UniProt P36897); assay: Inhibition of recombinant full length N-terminal GST-tagged human TGFBR1 (200 to 503 residues) expressed in baculovirus expression system at 1 uM by FRET assay relative to control
[10] = target: Receptor-type tyrosine-protein kinase FLT3 (Homo sapiens, UniProt P36888); assay: Inhibition of recombinant His-tagged human FLT3 cytoplasmic domain expressed in baculovirus expression system by FRET assay
[11] = species: Homo sapiens; assay: Binding affinity to L-type calcium channel dihydropyridine binding site (unknown origin) receptor at 10 uM relative to control; in short: as §1
[12] = target: RAC-alpha serine/threonine-protein kinase (Homo sapiens) (UniProt P31749); assay: Inhibition of recombinant full length His-tagged human AKT1 expressed in baculovirus expression system at 1 uM by FRET assay relative to control
[13] = target: Ephrin type-A receptor 7 (Homo sapiens, UniProt Q15375); assay: Inhibition of recombinant GST-tagged human EphA7 cytoplasmic domain expressed in baculovirus expression system at 1 uM by FRET assay relative to control; in short: as §2
[14] = target: Interleukin-1 receptor-associated kinase 1 (Homo sapiens) (UniProt P51617); assay: Inhibition of recombinant GST-tagged human IRAK1 (194 to 712 residues) expressed in baculovirus expression system at 1 uM by FRET relative to control; in short: as §2
[15] = target: Tyrosine-protein kinase Lyn (Homo sapiens) (UniProt P07948); assay: Inhibition of recombinant full length His-tagged human LYN expressed in baculovirus expression system at 1 uM by FRET assay relative to control
[16] = target: Gamma-aminobutyric acid type B receptor subunit 1 (Homo sapiens) (UniProt Q9UBS5); assay: Binding affinity to GABA-B1b (unknown origin) at 10 uM relative to control; in short: as §1
[17] = target: 5-hydroxytryptamine receptor 2A (Homo sapiens) (UniProt P28223); assay: Binding affinity to 5HT2A receptor (unknown origin) receptor at 10 uM relative to control; in short: as §1
[18] = target: Phosphorylase b kinase gamma catalytic chain, liver/testis isoform (Homo sapiens) (UniProt P15735); assay: Inhibition of recombinant full length GST-tagged human PHKgamma2 expressed in baculovirus expression system at 1 uM by FRET assay relative to control; in short: as §3
[19] = target: Serine/threonine-protein kinase mTOR (Homo sapiens) (UniProt P42345); assay: Inhibition of recombinant GST-tagged human mTOR catalytic domain (1360 to 2549 residues) expressed in baculovirus expression system at 1 uM by FRET assay relative to control; in short: as §2
[20] = target: Myosin light chain kinase, smooth muscle (Homo sapiens) (UniProt Q15746); assay: Inhibition of recombinant human full length N-terminal GST-tagged smMLCK catalytic domain expressed in baculovirus expression system at 1 uM by FRET assay relative to control
[21] = target: Mitogen-activated protein kinase kinase kinase kinase 4 (Homo sapiens) (UniProt O95819); assay: Inhibition of recombinant GST-tagged human MAP4K4 (1 to 328 residues) expressed in baculovirus expression system at 1 uM by FRET assay relative to control; in short: as §2
[22] = target: Tyrosine-protein kinase Fgr (Homo sapiens) (UniProt P09769); assay: Inhibition of recombinant full length His-tagged human FGR expressed in baculovirus expression system at 1 uM by FRET assay relative to control
[23] = target: Receptor-interacting serine/threonine-protein kinase 2 (Homo sapiens) (UniProt O43353); assay: Inhibition of recombinant His-tagged human RIPK2 catalytic domain (1 to 299 residues) expressed in baculovirus expression system at 1 uM by FRET assay relative to control; in short: as §3
[24] = target: Mast/stem cell growth factor receptor Kit (Homo sapiens) (UniProt P10721); assay: Inhibition of recombinant GST/His-tagged human KIT cytoplasmic domain (544 to 976 residues) at 1 uM by FRET assay relative to control; in short: as §2
[25] = target: Death-associated protein kinase 1 (Homo sapiens) (UniProt P53355); assay: Inhibition of recombinant N-terminal GST-tagged human DAPK1 (1 to 363 residues) expressed in baculovirus expression system at 1 uM by FRET assay relative to control; in short: as §3
[26] = target: Casein kinase I isoform alpha (Homo sapiens) (UniProt P48729); assay: Inhibition of CK1alpha1 (unknown origin) at 1 uM by FRET assay relative to control
[27] = target: Beta-1 adrenergic receptor (Homo sapiens) (UniProt P08588); assay: Binding affinity to recombinant human beta1 adrenergic receptor at 10 uM relative to control; in short: as §1
[28] = target: Serine/threonine-protein kinase PAK 6 (Homo sapiens) (UniProt Q9NQU5); assay: Inhibition of recombinant full length His-tagged human PAK6 expressed in baculovirus expression system at 1 uM by FRET assay relative to control
Chain of Serine/threonine-protein kinase PAK 6 (Homo sapiens) (Q9NQU5 whole entry, looked up): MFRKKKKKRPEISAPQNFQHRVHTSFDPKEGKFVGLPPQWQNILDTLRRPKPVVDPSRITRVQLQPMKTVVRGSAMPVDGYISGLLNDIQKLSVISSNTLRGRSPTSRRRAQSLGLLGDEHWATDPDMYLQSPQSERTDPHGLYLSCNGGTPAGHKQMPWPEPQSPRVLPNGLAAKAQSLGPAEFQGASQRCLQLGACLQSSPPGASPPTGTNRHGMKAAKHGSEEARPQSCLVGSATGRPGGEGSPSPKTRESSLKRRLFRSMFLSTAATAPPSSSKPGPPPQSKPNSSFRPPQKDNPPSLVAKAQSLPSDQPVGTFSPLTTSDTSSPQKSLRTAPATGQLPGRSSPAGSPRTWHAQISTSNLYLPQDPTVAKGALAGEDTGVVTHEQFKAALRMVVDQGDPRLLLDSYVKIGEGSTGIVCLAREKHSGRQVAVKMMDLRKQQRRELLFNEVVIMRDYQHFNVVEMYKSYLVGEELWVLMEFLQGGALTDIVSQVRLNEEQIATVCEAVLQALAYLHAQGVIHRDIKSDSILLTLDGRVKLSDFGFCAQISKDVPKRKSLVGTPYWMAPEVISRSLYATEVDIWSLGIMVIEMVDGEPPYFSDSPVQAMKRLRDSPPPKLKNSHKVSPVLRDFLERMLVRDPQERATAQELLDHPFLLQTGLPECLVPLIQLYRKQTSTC

Chain of Myosin light chain kinase, smooth muscle (Homo sapiens) (Q15746 whole entry, the tested form may be a part): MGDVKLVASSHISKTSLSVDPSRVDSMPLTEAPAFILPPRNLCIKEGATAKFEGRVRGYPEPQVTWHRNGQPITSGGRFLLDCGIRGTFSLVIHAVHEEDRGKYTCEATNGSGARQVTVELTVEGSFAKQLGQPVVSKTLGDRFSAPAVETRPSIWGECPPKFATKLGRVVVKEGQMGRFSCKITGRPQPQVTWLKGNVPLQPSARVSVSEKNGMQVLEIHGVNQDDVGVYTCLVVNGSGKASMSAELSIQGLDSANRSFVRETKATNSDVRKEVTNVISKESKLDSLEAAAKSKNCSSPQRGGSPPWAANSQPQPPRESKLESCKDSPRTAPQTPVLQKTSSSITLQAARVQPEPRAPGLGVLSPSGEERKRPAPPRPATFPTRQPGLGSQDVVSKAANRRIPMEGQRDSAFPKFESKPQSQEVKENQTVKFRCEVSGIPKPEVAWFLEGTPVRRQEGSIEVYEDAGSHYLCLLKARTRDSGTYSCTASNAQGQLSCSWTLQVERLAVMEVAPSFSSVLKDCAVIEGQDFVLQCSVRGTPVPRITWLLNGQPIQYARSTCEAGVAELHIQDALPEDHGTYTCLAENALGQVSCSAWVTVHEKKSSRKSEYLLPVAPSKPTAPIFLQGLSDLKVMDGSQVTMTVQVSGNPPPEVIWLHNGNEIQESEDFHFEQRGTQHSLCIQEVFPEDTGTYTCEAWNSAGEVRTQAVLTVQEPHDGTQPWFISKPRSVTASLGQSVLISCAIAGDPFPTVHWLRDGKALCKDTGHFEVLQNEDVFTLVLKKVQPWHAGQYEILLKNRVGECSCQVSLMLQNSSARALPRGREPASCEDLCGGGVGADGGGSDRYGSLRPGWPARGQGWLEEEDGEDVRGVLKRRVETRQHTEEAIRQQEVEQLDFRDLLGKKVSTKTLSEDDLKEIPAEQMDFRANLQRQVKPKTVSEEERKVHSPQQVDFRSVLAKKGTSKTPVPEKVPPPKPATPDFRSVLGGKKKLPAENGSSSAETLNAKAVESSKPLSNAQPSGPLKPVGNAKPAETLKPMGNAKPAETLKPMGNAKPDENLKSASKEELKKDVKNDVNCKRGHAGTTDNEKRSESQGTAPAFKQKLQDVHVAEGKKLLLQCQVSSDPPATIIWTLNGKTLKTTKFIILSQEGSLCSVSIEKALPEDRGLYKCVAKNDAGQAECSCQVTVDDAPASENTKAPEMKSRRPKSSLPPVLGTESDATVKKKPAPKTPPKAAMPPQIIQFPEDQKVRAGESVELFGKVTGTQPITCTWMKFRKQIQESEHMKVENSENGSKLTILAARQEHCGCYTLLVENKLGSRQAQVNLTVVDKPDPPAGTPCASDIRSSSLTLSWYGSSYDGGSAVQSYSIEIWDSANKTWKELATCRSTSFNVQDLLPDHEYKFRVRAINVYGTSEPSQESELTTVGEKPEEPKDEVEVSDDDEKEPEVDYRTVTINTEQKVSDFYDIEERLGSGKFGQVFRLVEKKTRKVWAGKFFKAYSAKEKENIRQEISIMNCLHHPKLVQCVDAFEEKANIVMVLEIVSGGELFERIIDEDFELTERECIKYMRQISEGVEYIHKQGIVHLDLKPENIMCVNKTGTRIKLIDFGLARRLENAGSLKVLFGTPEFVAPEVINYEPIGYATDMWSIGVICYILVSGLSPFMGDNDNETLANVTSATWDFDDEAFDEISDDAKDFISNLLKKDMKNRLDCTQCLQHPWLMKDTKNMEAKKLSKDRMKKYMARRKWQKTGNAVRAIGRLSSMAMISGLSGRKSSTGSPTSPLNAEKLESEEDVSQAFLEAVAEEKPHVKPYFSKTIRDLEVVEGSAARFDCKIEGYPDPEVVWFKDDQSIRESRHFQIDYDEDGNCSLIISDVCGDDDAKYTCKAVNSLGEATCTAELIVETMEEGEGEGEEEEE
Chain of Ribosomal protein S6 kinase alpha-2 (Homo sapiens) (Q15349 whole entry): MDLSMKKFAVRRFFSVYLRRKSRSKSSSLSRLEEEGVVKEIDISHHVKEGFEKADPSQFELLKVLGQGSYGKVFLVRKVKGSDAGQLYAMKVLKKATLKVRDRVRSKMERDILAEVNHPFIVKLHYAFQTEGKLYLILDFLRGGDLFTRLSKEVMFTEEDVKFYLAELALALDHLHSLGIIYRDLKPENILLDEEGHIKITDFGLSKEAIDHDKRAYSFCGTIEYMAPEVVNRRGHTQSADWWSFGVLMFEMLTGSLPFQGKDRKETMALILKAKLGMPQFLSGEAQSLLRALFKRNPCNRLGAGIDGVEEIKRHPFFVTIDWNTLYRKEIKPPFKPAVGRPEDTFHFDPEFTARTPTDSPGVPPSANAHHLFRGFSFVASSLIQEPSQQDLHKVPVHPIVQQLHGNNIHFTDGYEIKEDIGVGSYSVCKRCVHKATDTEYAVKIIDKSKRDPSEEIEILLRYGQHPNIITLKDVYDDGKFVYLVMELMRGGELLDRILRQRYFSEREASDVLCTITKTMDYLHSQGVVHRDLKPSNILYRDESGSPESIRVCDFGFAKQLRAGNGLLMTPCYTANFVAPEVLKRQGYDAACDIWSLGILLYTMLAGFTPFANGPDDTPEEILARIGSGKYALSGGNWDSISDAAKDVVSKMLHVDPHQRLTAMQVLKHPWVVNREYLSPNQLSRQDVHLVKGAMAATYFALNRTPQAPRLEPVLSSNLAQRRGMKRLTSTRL
Chain of Beta-1 adrenergic receptor (Homo sapiens) (P08588 whole entry, looked up): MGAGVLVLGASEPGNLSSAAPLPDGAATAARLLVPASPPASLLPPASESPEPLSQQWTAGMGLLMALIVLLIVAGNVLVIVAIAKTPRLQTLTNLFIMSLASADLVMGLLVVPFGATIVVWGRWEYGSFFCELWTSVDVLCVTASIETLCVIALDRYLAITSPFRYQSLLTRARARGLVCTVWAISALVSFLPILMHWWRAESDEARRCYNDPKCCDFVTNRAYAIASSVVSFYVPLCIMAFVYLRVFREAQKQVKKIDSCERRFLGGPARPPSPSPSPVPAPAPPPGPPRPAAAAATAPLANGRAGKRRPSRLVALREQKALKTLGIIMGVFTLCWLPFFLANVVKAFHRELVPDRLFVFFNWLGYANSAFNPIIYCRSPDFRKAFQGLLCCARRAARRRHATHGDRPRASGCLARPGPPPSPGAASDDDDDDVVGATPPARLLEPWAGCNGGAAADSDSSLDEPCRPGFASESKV
Chain of Gamma-aminobutyric acid type B receptor subunit 1 (Homo sapiens) (Q9UBS5 whole entry): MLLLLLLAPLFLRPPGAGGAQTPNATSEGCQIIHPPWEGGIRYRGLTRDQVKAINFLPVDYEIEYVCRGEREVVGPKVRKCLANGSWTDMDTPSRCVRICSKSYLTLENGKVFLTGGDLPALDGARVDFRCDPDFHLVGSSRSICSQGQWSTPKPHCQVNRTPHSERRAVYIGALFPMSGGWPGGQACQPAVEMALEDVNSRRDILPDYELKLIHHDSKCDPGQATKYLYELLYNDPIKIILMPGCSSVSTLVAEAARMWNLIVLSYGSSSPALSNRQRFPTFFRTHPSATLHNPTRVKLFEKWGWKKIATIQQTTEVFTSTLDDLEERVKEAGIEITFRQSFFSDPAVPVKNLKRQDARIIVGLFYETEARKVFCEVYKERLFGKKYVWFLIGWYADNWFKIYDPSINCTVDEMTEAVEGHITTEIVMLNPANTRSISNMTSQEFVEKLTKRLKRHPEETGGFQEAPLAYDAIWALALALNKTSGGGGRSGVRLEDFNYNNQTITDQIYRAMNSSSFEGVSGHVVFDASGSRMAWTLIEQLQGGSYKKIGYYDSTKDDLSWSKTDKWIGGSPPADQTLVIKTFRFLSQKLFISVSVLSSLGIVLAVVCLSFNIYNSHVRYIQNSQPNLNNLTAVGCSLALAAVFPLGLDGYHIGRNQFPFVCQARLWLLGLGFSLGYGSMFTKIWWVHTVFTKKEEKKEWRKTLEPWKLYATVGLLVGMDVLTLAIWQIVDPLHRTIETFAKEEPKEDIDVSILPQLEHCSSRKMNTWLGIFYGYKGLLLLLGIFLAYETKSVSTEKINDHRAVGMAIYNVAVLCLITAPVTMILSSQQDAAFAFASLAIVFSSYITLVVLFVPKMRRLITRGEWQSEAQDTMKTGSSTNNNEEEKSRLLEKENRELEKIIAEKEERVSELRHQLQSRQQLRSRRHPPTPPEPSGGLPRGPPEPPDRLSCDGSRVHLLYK
Chain of Adenosine receptor A1 (Homo sapiens) (P30542 whole entry): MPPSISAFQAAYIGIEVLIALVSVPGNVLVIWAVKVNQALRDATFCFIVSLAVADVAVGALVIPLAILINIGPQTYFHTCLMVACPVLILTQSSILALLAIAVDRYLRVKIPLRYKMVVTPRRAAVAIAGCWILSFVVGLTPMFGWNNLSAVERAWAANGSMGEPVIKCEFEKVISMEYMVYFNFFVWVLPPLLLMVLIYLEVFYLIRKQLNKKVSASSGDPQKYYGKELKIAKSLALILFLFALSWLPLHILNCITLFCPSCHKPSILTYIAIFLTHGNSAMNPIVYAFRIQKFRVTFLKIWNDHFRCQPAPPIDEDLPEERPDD

| SMILES | inhibition [1] [%] | inhibition [2] [%] | Activity [3] [%] | pIC50 [4] | inhibition [5] [%] | pIC50 [6] | inhibition [7] [%] | Activity [8] [%] | inhibition [9] [%] | pIC50 [10] | Activity [11] [%] | inhibition [12] [%] | inhibition [13] [%] | inhibition [14] [%] | inhibition [15] [%] | Activity [16] [%] | Activity [17] [%] | inhibition [18] [%] | inhibition [19] [%] | inhibition [20] [%] | further results |
| --- | --- | --- | --- | --- | --- | --- | --- | --- | --- | --- | --- | --- | --- | --- | --- | --- | --- | --- | --- | --- | --- |
| CC(C)n1nc(-c2cnc(N)c(OC(F)(F)F)c2)cc1[C@H]1[C@@H]2CN(C3COC3)C[C@@H]21 | 6.8 | 4.4 | > 50 | < 5.00 | 22.5 | 5.10 | 3.6 | > 50 | 1.6 | 6.15 | > 50 | 1.7 | 39 | 8 | 15.6 | > 50 | > 50 | 1.7 | 7.9 | 19.6 | inhibition [21]: 22.1%; inhibition [22]: 31.9%; inhibition [23]: 34.2%; inhibition [24]: 23.9%; inhibition [25]: -5.1%; inhibition [26]: -0.3%; Activity [27]: > 50%; inhibition [28]: 4.8% |
| Nc1ncc(-c2cc([C@H]3[C@@H]4CN(C5COC5)C[C@@H]43)n(CC3CC3)n2)cc1C(F)(F)F | 14.8 | 0.6 | > 50 | < 5.00 | 37 | 5.29 | 3.5 | > 50 | 11.7 | 6.62 | > 50 | -0.4 | 51.4 | -6.1 | 17.9 | > 50 | > 50 | 3.8 | -0.8 | 11.7 | inhibition [21]: 21.4%; inhibition [22]: 32.2%; inhibition [23]: 41.4%; inhibition [24]: 6.5%; inhibition [25]: 14%; inhibition [26]: 1.1%; Activity [27]: > 50%; inhibition [28]: 5.1% |
